Assay results reported in ChEMBL document CHEMBL1156242, “Synthesis of a novel series of diphenolic chromone derivatives as inhibitors of NO production in LPS-activated RAW264.7 macrophages” (Bioorg Med Chem, 2010).

What was measured:
RAW264.7 [1] = experiment: Antiinflammatory activity in LPS-stimulated mouse RAW264.7 cells assessed as inhibition of nitric oxide production after 24 hrs by Griess reagent; type: functional, cell-based; details: RAW264.7, 24 h
RAW264.7 [2] = experiment: Cytotoxicity against LPS-stimulated mouse RAW264.7 cells after 24 hrs by MTT assay; type: cell-based; details: RAW264.7, 24 h
How it was run: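 RAW264.7 in 96-well plates left untreated or exposed to compounds at various concentrations for 24 h. MTT (5 mg/mL) added 4 h before end. Lysis buffer (10% SDS, 50% DMF, pH 7.2) applied 6 h, absorbance read at 570 nm.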

Compound | IC50 (RAW264.7 [1]) [µM] | IC50 (RAW264.7 [2]) [µM]
Cc1ccccc1C(=O)Oc1coc2cc(O)cc(O)c2c1=O | 17 | > 100
O=C(Oc1coc2cc(O)cc(O)c2c1=O)c1ccccc1 | 86.6 | > 100
CCCCCCCCC(=O)Oc1coc2cc(O)cc(O)c2c1=O | 62.2 | > 100
O=c1c(CO)coc2cc(O)cc(O)c12 | > 100 | > 100
CS(=O)(=O)Oc1coc2cc(O)cc(O)c2c1=O | 53.7 | > 100
O=c1c(-c2ccc(O)cc2)coc2cc(O)cc(O)c12 [GENISTEIN] | 26 | 
O=c1cc(-c2ccc(O)cc2)oc2cc(O)cc(O)c12 [APIGENIN] | 7.7 | 
CCCCC(=O)Oc1coc2cc(O)cc(O)c2c1=O | 60.4 | > 100
Cc1ccc(S(=O)(=O)Oc2coc3cc(O)cc(O)c3c2=O)cc1 | 19.2 | > 100
O=c1cc(-c2ccc(O)c(O)c2)oc2cc(O)cc(O)c12 [LUTEOLIN] | 10.4 | 
CC(=O)Oc1coc2cc(O)cc(O)c2c1=O | 60 | > 100
O=c1c(O)coc2cc(O)cc(O)c12 | > 100 | > 100
COc1ccc(C(=O)Oc2coc3cc(O)cc(O)c3c2=O)cc1 | 47.2 | > 100
CCn1cc(-c2ccc(O)cc2)c(=O)c2c(O)cc(O)cc21 [AZAISOFLAVONE] | 7.8 | 
